Key:
[1] = biological target: T1, RPA70N (Homo sapiens, UniProt P27694); experiment: NMR-based titration, binding to RPA70N; settings: linked compound vs fragments
[2] = biological target: T1, RPA70N; experiment: ATRIP-based FPA competition assay; format: binding; settings: from FPA-derived Kd
Procedure, shortened: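 Competitive fluorescence polarization anisotropy. Buffer: 50 mM HEPES, 75 mM NaCl, 5 mM DTT, pH 7.5, 5% DMSO. Test compound run as 10-point 3-fold series, 500–0.025 µM final. 4-parameter logistic IC50 converted to Kd.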

Compound	increase in affinity with respect to the starting fragments [1] [fold]	ligand efficiency (LE) [2]
Cc1cccc(-n2nc(C(=O)O)cc2-c2ccc(OCc3ccc(-c4ccc(C(=O)O)o4)cc3)cc2)c1 [compound 7, 5-(4-((4-(5-Carboxyfuran-2-yl)benzyl)oxy)phenyl)-1-(m-tolyl)-1H-pyrazole-3-carboxylic acid]	> 20	
O=C(O)c1cc(-c2ccc(CNC(=S)c3ccc(-c4ccc(C(=O)O)o4)cc3Cl)cc2)n(-c2ccc(Cl)c(Cl)c2)n1 [compound 8, 5-(4-((4-(5-Carboxyfuran-2-yl)-2-chlorophenylthioamido)methyl)phenyl)-1-(3,4-dichlorophenyl)-1H-pyrazole-3-carboxylic acid]		0.23
O=C(O)c1cc(-c2ccc(CNC(=O)c3ccc(-c4ccc(C(=O)O)o4)cc3Cl)cc2)n(-c2ccc(Cl)c(Cl)c2)n1 [compound 22, 5-(4-((4-(5-Carboxyfuran-2-yl)-2-chlorobenzamido)methyl)phenyl)-1-(3,4-dichlorophenyl)-1H-pyrazole-3-carboxylic acid]		0.18

Source: article PMC3932990 (Journal of medicinal chemistry, 2013)
